How the values were obtained:
[1] = test system: Human immunodeficiency virus 1; test: Inhibitory activity against wild type HIV-1 LAI cell line; assay type: functional, organism-based; conditions: Human immunodeficiency virus 1, LAI
Outline: (§1)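 MT4 human T-lymphoblastoid cells were grown in RPMI 1640 with 10% fetal calf serum and antibiotics at 37 °C and 5% CO2. A compound concentration series was combined with HIV-1 LAI at 200 CCID50/well and 30 000 cells/well. Mock-infected cultures with the same concentrations were run in parallel to measure cytotoxicity. After 5 days, cell viability was read by MTT colorimetry. EC50 is the concentration giving 50% infection versus the drug-free control.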

[2] = test system: Human immunodeficiency virus 1; test: Selectivity index of cytotoxic activity (CC50) to inhibitory activity (IC50) relative to LAI cell line; assay type: functional; outline: as §1
[3] = test system: Human immunodeficiency virus 1; test: Inhibitory activity against HIV-1 mutant strain 181C; assay type: functional, organism-based
Outline: (§2)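 Mutant HIV-1 made by recombining mutant PR-RT sequence into a PR-RT-deleted HXB2 proviral clone. Serial compound concentrations plated, then virus (200 CCID50/well) and MT4 cells (30 000 cells/well; RPMI 1640, 10% FCS) added; 5 days at 37 °C, 5% CO2; viability read by MTT. EC50 = concentration giving 50% infection versus drug-free control; mock-infected cultures run in parallel for toxicity.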

[4] = test system: Human immunodeficiency virus 1; test: Inhibitory activity against HIV-1 mutant strain 188L; assay type: functional, organism-based; outline: as §2
[5] = test system: Human immunodeficiency virus 1; test: Inhibitory activity against HIV-1 mutant strain 103N; assay type: functional, organism-based; outline: as §2

Row | SMILES | IC50 [1] [nM] | Selectivity index [2] | IC50 [3] [nM] | IC50 [4] [nM] | IC50 [5] [nM]
1 | CCc1c(C)nc(O)c(N(C)C)c1C(=O)c1cccc(N2CCCC2=O)c1 | 40 | 2510 | – | – | –
2 | CCc1c(C)nc(O)c(N(C)C)c1C(=O)c1cccc(/C=C\c2nccs2)c1 | 150 | 501 | – | – | –
3 | CCc1c(C)nc(O)c(N(C)C)c1Cc1ccc(OC)c(C)c1 | 390 | 251 | – | – | –
4 | CCc1c(C)nc(O)c(N(C)C)c1Cc1ccc(Cl)cc1 | 190 | 50 | 6310 | – | –
5 | CCc1c(C)nc(O)c(N(C)C)c1C(=O)c1cccc(/C=C\Cc2ccccc2)c1 | 1580 | 32 | – | – | –
6 | CCc1c(C)nc(O)c(N(C)C)c1C(=O)c1cccc(N(CC)CC)c1 | 1990 | 50 | – | – | –
7 | CCc1c(C)nc(O)c(N(C)C)c1C(=O)c1cccc(C)c1 | 2 | 39800 | – | 1990 | –
8 | CCNC(=O)Nc1cccc(C(=O)c2c(CC)c(C)nc(O)c2N(C)C)c1 | 1990 | 50 | – | – | –
9 | CCc1c(C)nc(O)c(N(C)C)c1Cc1ccnc2ccccc12 | 5010 | 20 | 63000 | – | 79400
10 | CCc1c(C)nc(O)c(N(C)C)c1C(=O)c1cccc(/C=C\c2cccnc2)c1 | 70 | 631 | – | – | –
11 | CCc1c(C)nc(O)c(N(C)C)c1C(=O)c1cccc(NC(C)=O)c1 | 120 | 794 | – | – | –
12 | CCc1c(C)nc(O)c(N(C)C)c1C(=O)c1cccc(-c2ccccc2)c1 | 390 | 251 | – | – | –
13 | CCc1c(C)nc(O)c(N(C)C)c1Cc1ccc(N(C)C)cc1 | 1250 | 8 | 10000 | – | 10000
14 | CCc1c(C)nc(O)c(N(C)C)c1C(=O)c1cccc(/C=C(\C#N)c2cccnc2)c1 | 60 | 200 | – | – | –
15 | CCc1c(C)nc(O)c(N(C)C)c1C(=O)c1cccc(/C=C/c2ccoc2)c1 | 70 | 631 | – | – | –
16 | CCc1c(C)nc(O)c(N(C)C)c1C(=O)c1cccc(/C=C/c2ccccn2)c1 | 70 | 1260 | – | – | –
17 | CCc1c(C)nc(O)c(N(C)C)c1C(=O)c1cccc(-c2nccs2)c1 | 250 | 40 | – | – | –
18 | CCc1c(C)nc(O)c(N(C)C)c1C(=O)c1ccc(C#N)cc1 | 3160 | 32 | – | – | –
19 | CCc1c(C)nc(O)c(N(C)C)c1C(=O)c1cccc(/C=C/c2cccs2)c1 | 70 | 1260 | – | – | –
20 | CCc1c(C)nc(O)c(N(C)C)c1C(=O)c1cccc(COc2ccccc2)c1 | 30 | 2510 | – | – | –

Row | SMILES | IC50 [1] [nM] | Selectivity index [2] | IC50 [3] [nM] | IC50 [4] [nM] | IC50 [5] [nM]
21 | CC/C=C/c1cccc(C(=O)c2c(CC)c(C)nc(O)c2N(C)C)c1 | 50 | 1260 | – | – | –
22 | CCc1c(C)nc(O)c(N(C)C)c1C(=O)c1cccc(/C=C\c2ccccc2)c1 | 1250 | 79 | – | – | –
23 | CCc1c(C)nc(O)c(N(C)C)c1C(=O)c1cccc(/C=C\c2ccco2)c1 | 60 | 794 | – | – | –
24 | CCc1c(C)nc(O)c(N(C)C)c1Cc1ccc(Br)cc1 | 1580 | 63 | – | – | –
25 | CCc1c(C)nc(O)c(N(C)C)c1Cc1ccc(-c2ccccc2)cc1 | 3980 | 3 | 10000 | – | 10000
26 | CCc1c(C)nc(O)c(N(C)C)c1Cc1nccn1C | 100000 | 1 | – | 100000 | –
27 | CCc1c(C)nc(O)c(N(C)C)c1C(=O)c1cccc(CNC(C)=O)c1 | 390 | 251 | – | – | –
28 | CCc1c(C)nc(O)c(N(C)C)c1C(=O)c1cccc(C(C)O)c1 (stereo not given) | 50 | 2000 | – | – | –
29 | CCc1c(C)nc(O)c(N(C)C)c1C(=O)c1cccc(/C=C(\C#N)c2ccccc2)c1 | 1000 | 16 | – | – | –
30 | CCc1c(C)nc(O)c(N(C)C)c1C(=O)c1cccc(/C=C/c2ccco2)c1 | 20 | 5010 | – | – | –
31 | CCc1c(C)nc(O)c(N(C)C)c1Cc1c(C)cc(C)cc1C | 10000 | 1 | 10000 | – | 10000
32 | CCc1c(C)nc(O)c(N(C)C)c1C(=O)c1cccc(/C=C/c2ccncc2)c1 | 10 | 10000 | – | – | –
33 | CCc1c(C)nc(O)c(N(C)C)c1C(=O)c1cccc(/C=C\c2ccncc2)c1 | 60 | 794 | – | – | –
34 | CCc1c(C)nc(O)c(N(C)C)c1C(=O)c1cccc(-c2ccco2)c1 | 60 | 158 | – | – | –
35 | CCc1c(C)nc(O)c(N(C)C)c1C(=O)c1cccc(C=C(C#N)C#N)c1 | 10 | 3980 | – | – | –
36 | CCc1c(C)nc(O)c(N(C)C)c1Cc1ccc(C(F)(F)F)cc1 | 1580 | 6 | 10000 | – | 10000
37 | CCc1c(C)nc(O)c(N(C)C)c1Cc1cccc(C)c1C | 100 | 200 | 2510 | – | 2510
38 | CCc1c(C)nc(O)c(N(C)C)c1C(=O)c1cccc(/C=C\c2cnccn2)c1 | 190 | 501 | – | – | –
39 | CCc1c(C)nc(O)c(N(C)C)c1C(=O)c1c(F)cccc1F | 50 | 2000 | – | – | –
40 | CCc1c(C)nc(O)c(N(C)C)c1C(=O)c1cccc(N(C)C)c1 | 390 | 251 | – | – | –

Row | SMILES | IC50 [1] [nM] | Selectivity index [2] | IC50 [3] [nM] | IC50 [4] [nM] | IC50 [5] [nM]
41 | CCc1c(C)nc(O)c(N(C)C)c1C(=O)c1cccc(C#Cc2ccccc2)c1 | 150 | 631 | – | – | –
42 | CCc1c(C)nc(O)c(N(C)C)c1C(=O)c1cccc(-n2cccc2)c1 | 70 | 631 | – | – | –
43 | CCc1c(C)nc(O)c(N(C)C)c1C(=O)c1cccc(NS(C)(=O)=O)c1 | 1000 | 100 | – | – | –
44 | CCc1c(C)nc(O)c(N(C)C)c1C(=O)c1cccc(/C=C/c2cccn2C)c1 | 310 | 158 | – | – | –
45 | CCc1c(C)nc(O)c(N(C)C)c1Cc1ccc(C)cc1 | 310 | 316 | 10000 | – | 12600
46 | CCc1c(C)nc(O)c(N(C)C)c1C(=O)c1cccc(/C=C(\C#N)c2cccs2)c1 | 190 | 126 | – | – | –
47 | CCc1c(C)nc(O)c(N(C)C)c1Cc1nccs1 | 60 | 1580 | 500 | – | 1990
48 | CCc1c(C)nc(O)c(N(C)C)c1Cc1cc(C)ccc1C | 150 | 631 | – | – | 1990
49 | CCc1c(C)nc(O)c(N(C)C)c1C(=O)c1cccc(/C=C/c2ccsc2)c1 | 100 | 1000 | – | – | –
50 | CCc1c(C)nc(O)c(N(C)C)c1Cc1ccc(C)c(C)c1 | 40 | 2510 | 400 | – | 1000
51 | CCc1c(C)nc(O)c(N(C)C)c1Cc1ccc(C)cc1C | 10000 | 10 | 100000 | – | 100000
52 | CCc1c(C)nc(O)c(N(C)C)c1C(=O)c1cccc(/C=C\c2ccccn2)c1 | 1580 | 63 | – | – | –
53 | CCc1c(C)nc(O)c(N(C)C)c1C(=O)c1cccc(/C=C/c2nccs2)c1 | 30 | 3160 | – | – | –
54 | CCc1c(C)nc(O)c(N(C)C)c1C(=O)c1cccc(CN)c1 | 390 | 251 | – | – | –
55 | CCOc1cccc(Cc2c(CC)c(C)nc(O)c2N(C)C)c1 | 10 | 794 | – | – | –
56 | CCc1c(C)nc(O)c(N(C)C)c1C(=O)c1cc(F)cc(C(F)(F)F)c1 | 3 | 31600 | – | – | –
57 | CCc1c(C)nc(O)c(N(C)C)c1C(=O)c1cccc(/C=C/c2ccccc2)c1 | 250 | 398 | – | – | –
58 | CCOC(=O)/C(C#N)=C\c1cccc(C(=O)c2c(CC)c(C)nc(O)c2N(C)C)c1 | 150 | 631 | – | – | –

— ChEMBL document CHEMBL1138799, “4-benzyl- and 4-benzoyl-3-dimethylaminopyridin-2(1H)-ones, a new family of potent anti-HIV agents: optimization and in vitro evaluation against clinically important HIV mutant strains” (J Med Chem, 2004)
